Assay results as given in publication PMC7888481 (Journal of natural products, 2020).
Entries after “also recorded” stand apart in the source; their conditions may differ.

Experiments:
Human FAAH = conditions: read-out: Human FAAH IC50; literature values ref 27; cited from earlier work
CB1 receptor = conditions: cited from earlier work
[1] = Pharmacokinetics after oral administration in rats; format: in vivo; conditions: rat, 100 mg/kg oral
How it was run: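 Male Sprague-Dawley rats, 8 weeks old, 250–300 g, n=4/group. Test compound given once at 100 mg/kg in 100% NEOBEE 1053 by oral gavage. Each sample added to 100 μL water with 0.1% EDTA, vortexed, stored at −80 °C, then processed and quantified by a previously reported method.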

[2] = test system: LPS-induced inflammatory pain; assay: LPS-induced inflammatory pain model; format: in vivo; conditions: rat, 100 mg/kg oral, LPS intraplantar, 6-h time-course, n=4/group
recombinant human sEH = target: T1, recombinant human sEH (Homo sapiens, UniProt P34913); assay: sEH inhibition assay; format: biochemical
T1 sequence (P34913 1-555): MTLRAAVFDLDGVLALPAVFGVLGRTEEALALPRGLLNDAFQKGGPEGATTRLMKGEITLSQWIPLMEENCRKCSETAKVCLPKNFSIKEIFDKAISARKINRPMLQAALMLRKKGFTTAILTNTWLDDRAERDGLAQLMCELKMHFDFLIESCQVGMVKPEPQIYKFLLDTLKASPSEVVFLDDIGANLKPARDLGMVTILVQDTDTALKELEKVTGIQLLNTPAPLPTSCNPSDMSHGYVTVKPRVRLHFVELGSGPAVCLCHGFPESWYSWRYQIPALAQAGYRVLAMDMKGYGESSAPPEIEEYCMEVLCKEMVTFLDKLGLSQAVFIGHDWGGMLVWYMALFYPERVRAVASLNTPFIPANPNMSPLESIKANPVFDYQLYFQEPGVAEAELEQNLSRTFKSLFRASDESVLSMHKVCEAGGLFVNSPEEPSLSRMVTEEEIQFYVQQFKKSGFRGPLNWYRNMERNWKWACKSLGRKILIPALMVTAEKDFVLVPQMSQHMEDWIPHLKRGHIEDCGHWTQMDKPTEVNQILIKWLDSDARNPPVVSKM
How it was run: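 Fluorescence assay on recombinant human sEH, test compound in serial dilution. Substrate MNPC at 5 μM final is hydrolysed to fluorescent 6-methoxynaphthaldehyde, read at λex 330 nm and λem 465 nm. IC50 determined in triplicate and the mean reported. Reference inhibitor t-TUCB run in parallel to validate the assay.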

Row | SMILES | IC50 (Human FAAH) [µM] | also measured
1 | CCCCCCCCCCCCCCCC(=O)NCc1ccccc1 [Compound 1, N-benzylpalmitamide] | > 100 | 
2 | CCCCCCCCCCCCCCCCCC(=O)NCc1ccccc1 [Compound 2, N-Benzyloctadecanamide] | > 100 | 
3 | CCCCCCCC/C=C\CCCCCCCC(=O)NCc1ccccc1 [Compound 3, N-Benzyloctadec-9Z-enamide] | 16.7 | 
4 | CCCCC/C=C\C/C=C\CCCCCCCC(=O)NCc1ccccc1 [Compound 4, N-Benzyloctadeca-9Z,12Z-dienamide] | 10.8 | binding to the CB1 receptor (CB1 receptor): selectively bind; time at which concentration peaked in the blood [1]: ≤ 3 h; paw withdrawal thresholds (pain relief) relative to vehicle control ([2]; 100 mg/kg): significantly increased; also recorded: efficacious
5 | CC/C=C\C/C=C\C/C=C\CCCCCCCC(=O)NCc1ccccc1 [Compound 5, N-Benzyloctadeca-9Z,12Z,15Z-trienamide] | 41.8 | paw withdrawal thresholds (pain relief) relative to vehicle control [2]: not significant
6 | CCCCCCCC/C=C\CCCCCCCC(=O)NCc1cccc(OC)c1 [Compound 10, N-(3-Methoxybenzyl)octadec-9Z-enamide] | 11 | 
7 | CCCCC/C=C\C/C=C\CCCCCCCC(=O)NCc1cccc(OC)c1 [Compound 11, N-(3-Methoxybenzyl)octadeca-9Z,12Z-dienamide] | 10.3 | 
8 | CC/C=C\C/C=C\C/C=C\CCCCCCCC(=O)NCc1cccc(OC)c1 [Compound 12, N-(3-Methoxybenzyl)octadeca-9Z,12Z,15Z-trienamide] | 13.7 | 
9 | CCCCC/C=C\C/C=C\CCCCCCCC(=O)NCCc1ccccc1 [Compound 18, N-Phenethyloctadeca-9Z,12Z-dienamide] |  | IC50 (recombinant human sEH): 28 nM
